Experimental data: ChEMBL document CHEMBL4038331 (J Med Chem, 2017)
Active and inactive are the calls of the source. The rule behind the calls is not given here.

Legend:
Liver [1] = assay: Antioxidant activity in rat liver mitochondria assessed as inhibition of ADP/FeSO4-induced lipid peroxidation at 5 uM preincubated for 5 mins followed by ADP/FeSO4 addition; format: functional
In short: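 Rat liver mitochondria (2 mg) in 100 mM KCl, 10 mM Tris-HCl pH 7.6, with glutamate/malate (5/2.5 mM) at 37 °C. After 5 min with compound (5 μM), peroxidation was started with ADP/0.1 mM FeSO4. The lag phase of O2 consumption was measured by Clark electrode and expressed as % of control. Six experiments.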

Liver [2] = assay: Induction of basal respiration in rat liver mitochondria measured 5 mins after ADP phosphorylation in presence of glutamate/malate; format: functional
In short: (§1)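 Glutamate/malate (10/5 mM) or succinate (5 mM) was the substrate, with compound 2.5–10 μM for 5 min (state 2). ADP was added (125 nmol glutamate/malate; 75 nmol succinate), then oligomycin 2 μg/mL, then FCCP 1 μM. RCR and ADP/O were calculated. Seven experiments.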

Liver [3] = assay: Ratio of drug level in rat liver intra-mitochondria to extra-mitochondria at 1 uM in presence of succinate/valinomycin by TPP+-based electrode assay; format: ADME, tissue-based
In short: (§2)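 TPP+-selective electrode with rat liver mitochondria (0.5 mg/mL) in 120 mM KCl, 10 mM HEPES pH 7.2, 1 mM EGTA at 37 °C with rotenone 1.5 μM. Five 1 μM additions calibrated the electrode, then succinate 10 mM was added, then valinomycin 0.2 μg/mL. The accumulation ratio assumed a matrix volume of ~0.5 μL/mg with a binding correction.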

[4] = Lipophilicity of compound in Ag/AgCl-NaCl containing PET membrane assessed as tranfer potential at pH 7; format: physicochemical
In short: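 Transfer across a liquid–liquid interface on a microporous PET membrane, with 1,6-dichlorohexane organic phase containing BTPPATPBCl. A gelled 2 mM BTPPACl + 2 mM NaCl reference was used, with 10 mM Tris-HCl pH 7.0 aqueous electrolyte.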

Liver [5] = assay: Increase in oligomycin-inhibited respiration in rat liver mitochondria after 5 mins in presence of succinate; format: functional; in short: as §1
Liver [6] = assay: Induction of basal oxygen consumption under nonphosphorylative conditions in rat liver mitochondria after 5 mins in presence of succinate; format: functional; in short: as §1
Liver [7] = assay: Decrease in oxidative phosphorylation efficiency in rat liver mitochondria assessed as reduction in respiratory control ratio after 5 mins in presence of glutamate/malate; format: functional; in short: as §1
Liver [8] = assay: Induction of ADP-stimulated respiration in rat liver mitochondria after 5 mins in presence of succinate; format: functional; in short: as §1
[9] = Antioxidant activity assessed as GO radical scavenging activity measured for 30 mins in absence of light; format: functional
In short: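 Ethanolic GO• (5 mM stock) diluted to absorbance 1.00 ± 0.02 at 428 nm. Test solutions (5–75 μM in ethanol) were added in triplicate and read at 428 nm at room temperature. Inhibition was taken against an ethanol blank (100% radical).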

Liver [10] = assay: Induction of basal respiration in rat liver mitochondria measured 5 mins after ADP phosphorylation in presence of succinate; format: functional; in short: as §1
Liver [11] = assay: Decrease in oxidative phosphorylation efficiency in rat liver mitochondria assessed as reduction in coupling between ATP systhesis and oxygen consumption after 5 mins in presence of glutamate/malate; format: functional; in short: as §1
Liver [12] = assay: Drug uptake in rat liver intra-mitochondria at 1 uM in presence of succinate/valinomycin by TPP+-based electrode assay; format: ADME, tissue-based; in short: as §2
[13] = Antioxidant activity assessed as ABTS radical scavenging activity measured each minute for 15 mins by spectrophotometric analysis; format: functional
In short: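 ABTS•+ generated from 7 mM ABTS plus potassium persulfate, held 16 h dark at room temperature, then diluted in ethanol to absorbance 0.72 ± 0.02. Ethanolic test solutions (10–500 μM) were added to radical solution in triplicate. Inhibition was taken against an ethanol blank (100% radical), and IC50 was read from dose–response curves.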

[14] = Redox potential of compound in Ag/AgCl-NaCl containing phosphate buffer at 0.1 mM at pH 7.4 by cyclic voltammetric analysis
In short: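 Voltammetry used a glassy carbon working electrode, Pt counter and Ag/AgCl reference. Compound was at 0.1 mM final (10 mM ethanolic stock) in pH 7.4 potassium phosphate electrolyte.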

Liver [15] = assay: Decrease in oxidative phosphorylation efficiency in rat liver mitochondria assessed as reduction in coupling between ATP systhesis and oxygen consumption after 5 mins in presence of succinate; format: functional; in short: as §1
Liver [16] = assay: Induction of ADP-stimulated respiration in rat liver mitochondria after 5 mins in presence of glutamate/malate; format: functional; in short: as §1
[17] = Antioxidant activity assessed as DPPH radical scavenging activity measured every minute for 45 mins; format: functional
In short: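 DPPH• ethanolic solution diluted to absorbance 0.72 ± 0.02 at 515 nm. Ethanolic test solutions (50–500 μM) were added in triplicate and read at 515 nm. Inhibition was taken against an ethanol blank (100% radical), and IC50 was read from dose–response curves.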

Liver [18] = assay: Increase in oligomycin-inhibited respiration in rat liver mitochondria after 5 mins in presence of glutamate/malate; format: functional; in short: as §1
Liver [19] = assay: Drug uptake in rat liver extra-mitochondria at 1 uM in presence of succinate/valinomycin by TPP+-based electrode assay; format: ADME, tissue-based; in short: as §2
Liver [20] = assay: Induction of basal oxygen consumption under nonphosphorylative conditions in rat liver mitochondria after 5 mins in presence of glutamate/malate; format: functional; in short: as §1
Liver [21] = assay: Antioxidant activity in rat liver mitochondria assessed as inhibition of FeSO4/H2O2-induced lipid peroxidation at 5 uM preincubated for 5 mins followed by FeSO4/H2O2 addition for 15 mins by TBARS-based fluorescence assay; format: functional
In short: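 Rat liver mitochondria (2 mg protein/mL) in 100 mM KCl, 10 mM Tris-HCl pH 7.6 with glutamate/malate at 37 °C. After 5 min with compound (5 μM), 100 μM FeSO4/500 μM H2O2/5 mM ascorbate was added for 15 min. Butylated hydroxytoluene, perchloric acid and thiobarbituric acid were added, then heated 15 min at 100 °C. Read-out as % of control, three experiments.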

[22] = Iron chelating activity in ammonium acetate buffer assessed as inhibition of [Fe(ferrozine)3]2+ formation at 100 uM at pH 6.7 measured after 10 mins by spectrophotometric analysis
In short: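 Ferrozine assay in ammonium acetate buffer pH 6.7. Compound (100 μM) plus ammonium iron(II) sulfate (20 μM) for 10 min, read at 562 nm. Ferrozine was added, incubated 10 min at 37 °C, and re-read at 562 nm. The first reading was subtracted, with a DMSO blank and EDTA = 100%. Three experiments.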

[23] = Induction of mPTP in energized rat liver mitochondria at 2.5 to 10 uM after 5 mins in presence of succinate by spectrophotometric analysis
Liver [24] = assay: Induction of membrane hyperpolarization in rat liver mitochondria assessed as change in repolarization potential at 2.5 uM; format: functional
In short: (§3)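 Safranine (5 μM) fluorescence (ex 495/em 586 nm) at 25 °C. Rat liver mitochondria (0.5 mg/2 mL) were in 200 mM sucrose, 1 mM KH2PO4, 10 mM Tris pH 7.4, 10 μM EGTA with glutamate/malate or succinate, after 5 min with 2.5–10 μM. ADP 25 nmol depolarised, then FCCP 1 μM was added. A valinomycin calibration in K+-free medium was used, five experiments.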

Rattus norvegicus [25] = species: Rattus norvegicus; assay: Inhibition of mPTP in energized rat liver mitochondria at 2.5 to 10 uM after 5 mins in presence of succinate by spectrophotometric analysis
Liver [26] = assay: Inhibition of ADP-induced membrane depolarization in succinate energized rat liver mitochondria at 10 uM preincubated for 5 mins followed by ADP addition measured by safranine-based spectrofluorometric analysis; format: functional, tissue-based; in short: as §3
Rattus norvegicus [27] = species: Rattus norvegicus; assay: Inhibition of mPTP in energized rat liver mitochondria at 10 uM after 5 mins in presence of succinate by spectrophotometric analysis
In short: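 Ca2+ (15–50 μM, titrated daily) added to trigger mPTP, with cyclosporin A as control. Swelling followed as light scattering at 540 nm with stirring at 37 °C. Reported as Δabsorbance; mean ± SEM, n=3.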

SMILES: CS(=O)(=O)[O-].O=C(/C=C/c1ccc(O)c(O)c1)NCC[P+](c1ccccc1)(c1ccccc1)c1ccccc1
- inhibition (Liver [1]): Active
- Activity (Liver [2]): Dose-dependent effect
- Ratio (Liver [3]): 600
- Activity [4]: 0.572 V
- Activity (Liver [5]): Dose-dependent effect
- Activity (Liver [6]): Dose-dependent effect
- Activity (Liver [7]): Dose-dependent effect
- Activity (Liver [8]): Dose-dependent effect
- IC50 [9]: 4.5 µM
- Activity (Liver [10]): Dose-dependent effect
- Activity (Liver [11]): Dose-dependent effect
- Drug uptake (Liver [12]): 1.5 mM
- IC50 [13]: 33.3 µM
- Activity [14]: 0.166 V
- Activity (Liver [15]): Dose-dependent effect
- Activity (Liver [16]): Dose-dependent effect
- IC50 [17]: 35.4 µM
- Activity (Liver [18]): Dose-dependent effect
- Drug uptake (Liver [19]): 3.7 µM

SMILES: CS(=O)(=O)[O-].O=C(/C=C/c1ccc(O)c(O)c1)NCCCCCC[P+](c1ccccc1)(c1ccccc1)c1ccccc1
- Activity (Liver [2]): Dose-dependent effect
- Ratio (Liver [3]): 2500
- Activity [4]: 0.396 V
- Activity (Liver [5]): Dose-dependent effect
- Activity (Liver [6]): Dose-dependent effect
- Activity (Liver [7]): Dose-dependent effect
- Activity (Liver [20]): Dose-dependent effect
- Activity (Liver [8]): Dose-dependent effect
- IC50 [9]: 4.1 µM
- Activity (Liver [10]): Dose-dependent effect
- Activity (Liver [11]): Dose-dependent effect
- Drug uptake (Liver [12]): 2.5 mM
- IC50 [13]: 30.5 µM
- Activity [14]: 0.164 V
- Activity (Liver [15]): Dose-dependent effect
- Activity (Liver [16]): Dose-dependent effect
- inhibition (Liver [21]): Active
- IC50 [17]: 29.5 µM
- Activity (Liver [18]): Dose-dependent effect
- Drug uptake (Liver [19]): 1.8 µM
- inhibition [22]: Active

SMILES: O=C(O)CN(CCN(CC(=O)O)CC(=O)O)CC(=O)O
- inhibition [22]: Active

SMILES: CS(=O)(=O)[O-].O=C(/C=C/c1cc(O)c(O)c(O)c1)NCCCCCCCC[P+](c1ccccc1)(c1ccccc1)c1ccccc1
- inhibition (Liver [1]): Active
- Activity [23]: Non-Toxic
- Activity (Liver [2]): Dose-dependent effect
- Ratio (Liver [3]): 3900
- Activity [4]: 0.423 V
- Activity (Liver [5]): Dose-dependent effect
- Activity (Liver [6]): Dose-dependent effect
- Activity (Liver [7]): Dose-dependent effect
- Activity (Liver [20]): Dose-dependent effect
- Activity (Liver [8]): Dose-dependent effect
- IC50 [9]: 2.3 µM
- Activity (Liver [10]): Dose-dependent effect
- Activity (Liver [11]): Dose-dependent effect
- Drug uptake (Liver [12]): 4.5 mM
- Activity (Liver [24]): 25 mV
- IC50 [13]: 8.7 µM
- Activity [14]: 0.046 V
- Activity (Liver [15]): Dose-dependent effect
- Activity (Liver [16]): Dose-dependent effect
- IC50 [17]: 14.7 µM
- Activity (Liver [18]): Dose-dependent effect
- inhibition (Rattus norvegicus [25]): Active
- Drug uptake (Liver [19]): 1 µM

SMILES: CS(=O)(=O)[O-].O=C(/C=C/c1cc(O)c(O)c(O)c1)NCCCCCCCCCC[P+](c1ccccc1)(c1ccccc1)c1ccccc1
- inhibition (Liver [1]): Active
- Activity [23]: Non-Toxic
- inhibition (Liver [26]): Active
- Activity (Liver [2]): Dose-dependent effect
- Ratio (Liver [3]): 3500
- Activity [4]: 0.377 V
- Activity (Liver [5]): Dose-dependent effect
- Activity (Liver [6]): Dose-dependent effect
- Activity (Liver [7]): Dose-dependent effect
- Activity (Liver [20]): Dose-dependent effect
- Activity (Liver [8]): Dose-dependent effect
- IC50 [9]: 2.5 µM
- Activity (Liver [10]): Dose-dependent effect
- Activity (Liver [11]): Dose-dependent effect
- Drug uptake (Liver [12]): 5 mM
- Activity (Liver [24]): 25 mV
- IC50 [13]: 7.5 µM
- Activity [14]: 0.057 V
- Activity (Liver [15]): Dose-dependent effect
- Activity (Liver [16]): Dose-dependent effect
- inhibition (Liver [21]): Active
- IC50 [17]: 13.7 µM
- Activity (Liver [18]): Dose-dependent effect
- inhibition (Rattus norvegicus [25]): Active
- Drug uptake (Liver [19]): 1.4 µM

SMILES: O=C(O)/C=C/c1ccc(O)c(O)c1 [CAFFEIC ACID]
- IC50 [9]: 3.4 µM
- IC50 [13]: 17.9 µM
- Activity [14]: 0.168 V
- IC50 [17]: 18.1 µM

SMILES: CS(=O)(=O)[O-].O=C(/C=C/c1ccc(O)c(O)c1)NCCCCCCCC[P+](c1ccccc1)(c1ccccc1)c1ccccc1
- Activity [23]: Non-Toxic
- Activity (Liver [2]): Dose-dependent effect
- Ratio (Liver [3]): 5100
- Activity [4]: 0.345 V
- Activity (Liver [5]): Dose-dependent effect
- Activity (Liver [6]): Dose-dependent effect
- Activity (Liver [7]): Dose-dependent effect
- Activity (Liver [20]): Dose-dependent effect
- Activity (Liver [8]): Dose-dependent effect
- IC50 [9]: 2.8 µM
- Activity (Liver [10]): Dose-dependent effect
- Activity (Liver [11]): Dose-dependent effect
- Drug uptake (Liver [12]): 5.7 mM
- Activity (Liver [24]): 10 mV
- IC50 [13]: 27.9 µM
- Activity [14]: 0.17 V
- Activity (Liver [15]): Dose-dependent effect
- Activity (Liver [16]): Dose-dependent effect
- IC50 [17]: 28 µM
- Activity (Liver [18]): Dose-dependent effect
- inhibition (Rattus norvegicus [25]): Active
- Drug uptake (Liver [19]): 1.2 µM

SMILES: COC1=C(OC)C(=O)C(CCCCCCCCCC[P+](c2ccccc2)(c2ccccc2)c2ccccc2)=C(C)C1=O.CS(=O)(=O)[O-] [MITOQUINONE MESYLATE]
- Activity [23]: Non-Toxic
- inhibition (Rattus norvegicus [27]): inactive
- inhibition [22]: inactive
